Tests used:
SK-BR-3 = test: Antiproliferative activity against estrogen receptor-negative Her2 overexpressing in human SKBR3 cells; type: functional, cell-based
Summary of the method: (§1)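 IC50 values for growth inhibition are reported as means ± standard deviations from at least two separate experiments, each run in triplicate.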

MCF7 = test: Antiproliferative activity against estrogen receptor-positive in human MCF7 cells; type: functional, cell-based; summary of the method: as §1
[1] = target: Heat shock protein HSP 90-beta (Homo sapiens) (UniProt P08238); test: Inhibition of HSP90 in human MCF7 cells assessed as degradation of Raf1 protein after 24 hrs by Western blot analysis; type: cell-based
Summary of the method: (§2)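 MCF-7 breast cancer cells were exposed to a range of test concentrations (μM) for 24 h, then lysed. Lysates were immunoblotted for the Hsp90-dependent clients Raf-1 and Akt, and also for Hsp90 itself. Actin served as the non-Hsp90-dependent reference protein.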

[2] = target: Heat shock protein HSP 90-beta (Homo sapiens) (UniProt P08238); test: Inhibition of HSP90 in human MCF7 cells assessed as degradation of Akt protein after 24 hrs by Western blot analysis; type: cell-based; summary of the method: as §2

Heat shock protein HSP 90-beta (Homo sapiens), sequence (P08238 whole entry): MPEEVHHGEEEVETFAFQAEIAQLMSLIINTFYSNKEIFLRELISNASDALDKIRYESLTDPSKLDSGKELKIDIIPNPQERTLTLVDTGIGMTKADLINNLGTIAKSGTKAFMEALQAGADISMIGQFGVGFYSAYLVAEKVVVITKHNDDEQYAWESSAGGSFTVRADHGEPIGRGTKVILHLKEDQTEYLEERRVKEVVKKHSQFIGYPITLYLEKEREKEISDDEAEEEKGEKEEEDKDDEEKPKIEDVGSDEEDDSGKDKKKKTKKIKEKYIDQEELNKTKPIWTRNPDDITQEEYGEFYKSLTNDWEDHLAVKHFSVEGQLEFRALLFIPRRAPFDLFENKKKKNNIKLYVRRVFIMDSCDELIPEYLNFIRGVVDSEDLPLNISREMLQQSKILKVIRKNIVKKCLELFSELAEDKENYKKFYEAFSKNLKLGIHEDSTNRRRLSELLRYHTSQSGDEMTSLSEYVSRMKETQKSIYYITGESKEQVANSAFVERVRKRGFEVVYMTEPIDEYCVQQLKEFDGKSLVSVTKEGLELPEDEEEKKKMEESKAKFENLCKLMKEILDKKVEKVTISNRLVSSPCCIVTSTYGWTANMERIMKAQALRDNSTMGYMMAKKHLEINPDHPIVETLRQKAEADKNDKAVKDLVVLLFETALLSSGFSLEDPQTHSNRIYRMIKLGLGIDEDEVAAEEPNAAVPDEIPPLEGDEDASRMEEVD

IC50 (SK-BR-3) [µM] | IC50 (MCF7) [µM] | inhibition [1] | inhibition [2] | Compound
10.6 | 8.42 |  |  | CN1CCC(Oc2ccc3cc(-c4cccc(C#N)c4)c(=O)oc3c2)CC1
5.78 | 4.12 |  |  | CN1CCC(Oc2ccc3cc(-c4ccc(OC(F)(F)F)cc4)c(=O)oc3c2)CC1
14.8 | 8.79 |  |  | CN1CCC(Oc2ccc3cc(-c4ccc5c(c4)OCO5)c(=O)oc3c2)CC1
7.38 | 3.83 |  |  | Cc1c(OC2CCN(C)CC2)ccc2cc(-c3ccc(F)cc3)c(=O)oc12
14.3 | 7.72 |  |  | Cc1c(OC2CCN(C)CC2)ccc2cc(-c3ccccc3)c(=O)oc12
5.21 | 3.71 |  |  | Cc1c(OC2CCN(C)CC2)ccc2cc(-c3ccc4c(c3)OCO4)c(=O)oc12
8.24 | 3.89 |  |  | CN1CCC(Oc2ccc3cc(-c4ccc(Cl)cc4)c(=O)oc3c2)CC1
15.6 | 15.6 |  |  | CN1CCC(Oc2ccc3cc(-c4ccccc4-c4ccccc4)c(=O)oc3c2)CC1
4.51 | 1.65 |  |  | Cc1c(OC2CCN(C)CC2)ccc2cc(-c3ccc(OC(F)(F)F)cc3)c(=O)oc12
0.98 | 0.81 | Dose-dependent effect | Dose-dependent effect | CN1CCC(Oc2ccc3cc(-c4cc5ccccc5s4)c(=O)oc3c2)CC1
43.9 | 10.5 |  |  | CN1CCC(Oc2ccc3cc(-c4ccc(F)cc4)c(=O)oc3c2)CC1
24.9 | 7.67 |  |  | CN1CCC(Oc2ccc3cc(-c4cccc(F)c4)c(=O)oc3c2)CC1
29.9 | 16.9 |  |  | COc1ccc(-c2cc3ccc(OC4CCN(C)CC4)cc3oc2=O)cc1
25.4 | 10.6 |  |  | CN1CCC(Oc2ccc3cc(-c4ccccc4Cl)c(=O)oc3c2)CC1
4.94 | 1.24 |  |  | Cc1c(OC2CCN(C)CC2)ccc2cc(-c3ccc(Cl)cc3)c(=O)oc12
38.4 | 29 |  |  | CN1CCC(Oc2ccc3cc(-c4ccccc4)c(=O)oc3c2)CC1
4.43 | 1.45 |  |  | CN1CCC(Oc2ccc3cc(-c4ccc(Oc5ccccc5)cc4)c(=O)oc3c2)CC1
9.21 | 4.64 |  |  | CN1CCC(Oc2ccc3cc(-c4cccc(C(F)(F)F)c4)c(=O)oc3c2)CC1
3.33 | 3.08 |  |  | CN1CCC(Oc2ccc3cc(-c4ccc(-c5ccccc5)cc4)c(=O)oc3c2)CC1
5.84 | 4.93 |  |  | CN1CCC(Oc2ccc3cc(-c4cc5ccccc5o4)c(=O)oc3c2)CC1
9.46 | 5.79 |  |  | CN1CCC(Oc2ccc3cc(-c4cccc(Cl)c4)c(=O)oc3c2)CC1
11.2 | 8.6 |  |  | Cc1ccc(-c2cc3ccc(OC4CCN(C)CC4)cc3oc2=O)cc1
5.52 | 1.97 |  |  | COc1ccc(-c2cc3ccc(OC4CCN(C)CC4)c(C)c3oc2=O)cc1
4.42 | 2.36 |  |  | CN1CCC(Oc2ccc3cc(-c4ccc(C(C)(C)C)cc4)c(=O)oc3c2)CC1

— ChEMBL document CHEMBL2062498, “3-Arylcoumarin derivatives manifest anti-proliferative activity through Hsp90 inhibition” (ACS Med Chem Lett, 2012)
